According to ChEMBL document CHEMBL1148754, “4- and 5-aroylindoles as novel classes of potent antitubulin agents” (J Med Chem, 2007):

Key:
Tubulin (Homo sapiens) = Tubulin (Homo sapiens) (UniProt P68371+Q9H4B7+P0DPH7+P68366+Q13509+Q71U36+P04350+Q3ZCM7+P07437+P68363+Q9BQE3+Q6PEY2+Q13885+Q9BVA1+Q9BUF5); assay: Displacement of [3H]colchicine from tubulin at 5 uM; format: protein-complex assay
KB = assay: Growth inhibition of human KB cells after 72 hrs by methylene blue dye assay; format: functional, cell-based
Outline: (§1)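 Antiproliferative screen in human cancer lines: KB (oral epidermoid carcinoma), HT29 (colorectal carcinoma), H460 (non-small cell lung carcinoma), TSGH and MKN45 (stomach carcinoma), plus KB-VIN10, an MDR-positive line overexpressing P-gp 170/MDR. Potency is reported as IC50.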

[1] = Growth inhibition of human KB-vin10 cells after 72 hrs by methylene blue dye assay; format: functional; conditions: KB-VIN10, 72 h; outline: as §1
MKN-45 = assay: Growth inhibition of human MKN45 cells after 72 hrs by methylene blue dye assay; format: functional, cell-based; conditions: MKN-45, 72 h; outline: as §1
TSGH = assay: Growth inhibition of human TSGH cells after 72 hrs by methylene blue dye assay; format: functional, cell-based; outline: as §1
HT-29 = assay: Growth inhibition of human HT29 cells after 72 hrs by methylene blue dye assay; format: functional, cell-based; conditions: HT-29, 72 h; outline: as §1
NCI-H460 = assay: Growth inhibition of human H460 cells after 72 hrs by methylene blue dye assay; format: functional, cell-based; conditions: NCI-H460, 72 h; outline: as §1
Tubulin = assay: Inhibition of tubulin polymerization in presence of microtubule associated proteins after 30 mins; format: protein-complex assay, Homo sapiens

Q: For `COc1ccc(/C=C\c2cc(OC)c(OC)c(OC)c2)cc1O`, which Activity (Tubulin (Homo sapiens)) is on record?
A: 89%

Q: Which results are given for `COc1cc(C(=O)c2ccc3c(ccn3C(C)C)c2)cc(OC)c1OC`?
A: IC50 (KB): 1800 nM; IC50 [1]: 1600 nM; IC50 (MKN-45): 470 nM; IC50 (TSGH): 1100 nM; IC50 (HT-29): 1200 nM; IC50 (NCI-H460): 1600 nM

Q: With `COc1cc(C(=O)c2c[nH]c3ccccc23)cc(OC)c1OC` as the molecule, how does the IC50 (KB) read?
A: 1600 nM

Q: What about the IC50 [1] of the same molecule?
A: 1500 nM

Q: And the IC50 (MKN-45)?
A: 980 nM

Q: What about the IC50 (TSGH) of the same molecule?
A: 1100 nM

Q: And the IC50 (HT-29)?
A: 1000 nM

Q: And the IC50 (NCI-H460)?
A: 1700 nM

Q: With `COc1cc(C(=O)c2ccc3c(ccn3CCC(=O)O)c2)cc(OC)c1OC` as the molecule, how does the IC50 (KB) read?
A: > 10000 nM

Q: And the IC50 [1]?
A: > 10000 nM

Q: And the IC50 (MKN-45)?
A: > 10000 nM

Q: What about the IC50 (TSGH) of the same molecule?
A: > 10000 nM

Q: And the IC50 (HT-29)?
A: > 10000 nM

Q: And the IC50 (NCI-H460)?
A: > 10000 nM

Q: Which IC50 (KB) does the source give for `COc1cc(C(=O)c2cccc3c2ccn3C)cc(OC)c1OC` here?
A: 22.1 nM

Q: What about the IC50 [1] of the same molecule?
A: 26.1 nM

Q: What about the IC50 (Tubulin) of the same molecule?
A: 1900 nM

Q: What about the IC50 (MKN-45) of the same molecule?
A: 21.6 nM

Q: What about the IC50 (TSGH) of the same molecule?
A: 26.9 nM

Q: What about the IC50 (HT-29) of the same molecule?
A: 22.4 nM

Q: And the Activity (Tubulin (Homo sapiens))?
A: 75%

Q: What about the IC50 (NCI-H460) of the same molecule?
A: 28.8 nM

Q: What does the source list for `COc1cc(C(=O)c2ccc3c(ccn3CO)c2)cc(OC)c1OC`?
A: IC50 (KB): 39 nM; IC50 [1]: 35 nM; IC50 (Tubulin): 1800 nM; IC50 (MKN-45): 33 nM; IC50 (TSGH): 43 nM; IC50 (HT-29): 34 nM; Activity (Tubulin (Homo sapiens)): 78%; IC50 (NCI-H460): 39 nM

Q: With `COc1cc(C(=O)c2ccc3c(ccn3CCN(C)C)c2)cc(OC)c1OC` as the molecule, how does the IC50 (KB) read?
A: 5200 nM

Q: And the IC50 [1]?
A: 4900 nM

Q: What about the IC50 (MKN-45) of the same molecule?
A: 2900 nM

Q: And the IC50 (TSGH)?
A: 4900 nM

Q: What about the IC50 (HT-29) of the same molecule?
A: 4600 nM

Q: What about the IC50 (NCI-H460) of the same molecule?
A: 5100 nM

Q: With `COc1cc(C(=O)c2cc3ccccc3[nH]2)cc(OC)c1OC` as the molecule, how does the IC50 (KB) read?
A: 2900 nM

Q: What about the IC50 [1] of the same molecule?
A: 2800 nM

Q: And the IC50 (MKN-45)?
A: 1500 nM

Q: And the IC50 (TSGH)?
A: 1800 nM

Q: What about the IC50 (HT-29) of the same molecule?
A: 1700 nM

Q: What about the IC50 (NCI-H460) of the same molecule?
A: 2100 nM

Q: Which results are given for `COc1cc(C(=O)c2cccc3cc[nH]c23)cc(OC)c1OC`?
A: IC50 (KB): 310 nM; IC50 [1]: 284 nM; IC50 (MKN-45): 210 nM; IC50 (TSGH): 310 nM; IC50 (HT-29): 250 nM; IC50 (NCI-H460): 295 nM

Q: Which IC50 [1] does the source give for `COc1cc2c(c(OC)c1OC)-c1ccc(OC)c(=O)cc1[C@@H](NC(C)=O)CC2` [COLCHICINE] here?
A: 120 nM

Q: And the IC50 (MKN-45)?
A: 13 nM

Q: And the IC50 (NCI-H460)?
A: 19 nM

Q: Which results are given for `COc1cc(C(=O)c2ccc3c(ccn3C)c2)cc(OC)c1OC`?
A: IC50 (KB): 13.6 nM; IC50 [1]: 12.5 nM; IC50 (Tubulin): 1100 nM; IC50 (MKN-45): 11.2 nM; IC50 (TSGH): 13.4 nM; IC50 (HT-29): 10.5 nM; Activity (Tubulin (Homo sapiens)): 84%; IC50 (NCI-H460): 14.1 nM

Q: What does the source list for `COc1cc(C(=O)c2cccc3[nH]ccc23)cc(OC)c1OC`?
A: IC50 (KB): 50.7 nM; IC50 [1]: 51.4 nM; IC50 (Tubulin): 2000 nM; IC50 (MKN-45): 49.1 nM; IC50 (TSGH): 54.4 nM; IC50 (HT-29): 46.4 nM; Activity (Tubulin (Homo sapiens)): 74%; IC50 (NCI-H460): 53.8 nM

Q: What does the source list for `CCn1ccc2cc(C(=O)c3cc(OC)c(OC)c(OC)c3)ccc21`?
A: IC50 (KB): 36 nM; IC50 [1]: 40 nM; IC50 (Tubulin): 1200 nM; IC50 (MKN-45): 31 nM; IC50 (TSGH): 41 nM; IC50 (HT-29): 32 nM; Activity (Tubulin (Homo sapiens)): 81%; IC50 (NCI-H460): 38 nM

Q: For `COc1cc(C(=O)c2ccc3c(ccn3CC(=O)O)c2)cc(OC)c1OC`, which IC50 (KB) is on record?
A: 520 nM

Q: And the IC50 [1]?
A: 476 nM

Q: What about the IC50 (MKN-45) of the same molecule?
A: 396 nM

Q: What about the IC50 (TSGH) of the same molecule?
A: 548 nM

Q: And the IC50 (HT-29)?
A: 460 nM

Q: What about the IC50 (NCI-H460) of the same molecule?
A: 530 nM

Q: What does the source list for `COc1cc(C(=O)c2ccc3cc[nH]c3c2)cc(OC)c1OC`?
A: IC50 (KB): 510 nM; IC50 [1]: 452 nM; IC50 (MKN-45): 480 nM; IC50 (TSGH): 430 nM; IC50 (HT-29): 330 nM; IC50 (NCI-H460): 520 nM

Q: With `CCCn1ccc2cc(C(=O)c3cc(OC)c(OC)c(OC)c3)ccc21` as the molecule, how does the IC50 (KB) read?
A: 1900 nM

Q: What about the IC50 [1] of the same molecule?
A: 2100 nM

Q: What about the IC50 (MKN-45) of the same molecule?
A: 680 nM

Q: What about the IC50 (TSGH) of the same molecule?
A: 1500 nM

Q: And the IC50 (HT-29)?
A: 1800 nM

Q: And the IC50 (NCI-H460)?
A: 2000 nM

Q: With `COc1cc(C(=O)c2ccc3[nH]ccc3c2)cc(OC)c1OC` as the molecule, how does the IC50 (KB) read?
A: 104 nM

Q: And the IC50 [1]?
A: 111 nM

Q: What about the IC50 (Tubulin) of the same molecule?
A: 2200 nM

Q: What about the IC50 (MKN-45) of the same molecule?
A: 88 nM

Q: What about the IC50 (TSGH) of the same molecule?
A: 103 nM

Q: What about the IC50 (HT-29) of the same molecule?
A: 100 nM

Q: What about the Activity (Tubulin (Homo sapiens)) of the same molecule?
A: 71%

Q: What about the IC50 (NCI-H460) of the same molecule?
A: 112 nM

Q: Which results are given for `COc1cc(C(=O)n2ccc3ccccc32)cc(OC)c1OC`?
A: IC50 (KB): > 10000 nM; IC50 [1]: > 10000 nM; IC50 (MKN-45): 5200 nM; IC50 (TSGH): 8400 nM; IC50 (HT-29): 9600 nM; IC50 (NCI-H460): > 10000 nM
